This note sets out measurements from ChEMBL document CHEMBL1629616 (Antimicrob Agents Chemother, 2009).

The target of one data set is T1, CYP1A2 (Homo sapiens, UniProt P05177).
T1 sequence (P05177 whole entry): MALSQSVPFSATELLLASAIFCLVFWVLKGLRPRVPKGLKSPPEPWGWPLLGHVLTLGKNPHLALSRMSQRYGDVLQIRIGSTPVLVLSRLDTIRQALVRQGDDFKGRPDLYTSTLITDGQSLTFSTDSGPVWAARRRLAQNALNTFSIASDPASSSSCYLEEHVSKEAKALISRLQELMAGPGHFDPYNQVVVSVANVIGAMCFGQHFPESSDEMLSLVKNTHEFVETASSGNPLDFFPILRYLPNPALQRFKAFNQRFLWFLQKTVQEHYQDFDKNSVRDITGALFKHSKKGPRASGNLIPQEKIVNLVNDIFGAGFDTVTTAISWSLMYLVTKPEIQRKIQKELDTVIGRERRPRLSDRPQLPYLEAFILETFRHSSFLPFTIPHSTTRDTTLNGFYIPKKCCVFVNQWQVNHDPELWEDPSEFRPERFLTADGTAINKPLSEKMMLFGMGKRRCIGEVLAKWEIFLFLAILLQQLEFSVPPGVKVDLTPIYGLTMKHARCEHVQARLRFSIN
Put plainly: Inhibition of CYP1A2 in human liver microsomes assessed as phenacetin O-deethylation at 100 uM after 30 mins. Type of data set: ADME, Microsome. The settings on record: probe phenacetin (O-deethylation). Background: Microsomes from liver hold many membrane-bound enzymes, among them those of drug oxidation.

A further data set has as its target T2, CYP2A6 (Homo sapiens, UniProt P11509).
T2 sequence (P11509 whole entry): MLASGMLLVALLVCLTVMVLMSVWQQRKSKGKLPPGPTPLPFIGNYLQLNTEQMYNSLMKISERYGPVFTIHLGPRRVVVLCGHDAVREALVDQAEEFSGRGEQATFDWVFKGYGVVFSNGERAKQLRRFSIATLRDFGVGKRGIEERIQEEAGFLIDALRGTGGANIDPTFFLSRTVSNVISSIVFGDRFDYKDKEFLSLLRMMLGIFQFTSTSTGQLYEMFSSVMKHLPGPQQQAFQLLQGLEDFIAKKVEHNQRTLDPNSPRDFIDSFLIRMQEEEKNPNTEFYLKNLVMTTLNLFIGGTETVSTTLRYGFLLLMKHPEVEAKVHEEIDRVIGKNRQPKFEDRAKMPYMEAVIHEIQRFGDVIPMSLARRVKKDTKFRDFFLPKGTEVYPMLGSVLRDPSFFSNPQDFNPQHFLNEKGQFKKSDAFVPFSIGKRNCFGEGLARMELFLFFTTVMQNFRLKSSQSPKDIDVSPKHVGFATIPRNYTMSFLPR
The experiment in a line: Inhibition of CYP2A6 in human liver microsomes assessed as coumarin 7-hydroxylation at 100 uM after 15 mins. Type of data set: ADME, Microsome. The following applies: probe coumarin (7-hydroxylation).

Another data set deals with T3, CYP2C8 (Homo sapiens, UniProt P10632).
T3 sequence (P10632 whole entry): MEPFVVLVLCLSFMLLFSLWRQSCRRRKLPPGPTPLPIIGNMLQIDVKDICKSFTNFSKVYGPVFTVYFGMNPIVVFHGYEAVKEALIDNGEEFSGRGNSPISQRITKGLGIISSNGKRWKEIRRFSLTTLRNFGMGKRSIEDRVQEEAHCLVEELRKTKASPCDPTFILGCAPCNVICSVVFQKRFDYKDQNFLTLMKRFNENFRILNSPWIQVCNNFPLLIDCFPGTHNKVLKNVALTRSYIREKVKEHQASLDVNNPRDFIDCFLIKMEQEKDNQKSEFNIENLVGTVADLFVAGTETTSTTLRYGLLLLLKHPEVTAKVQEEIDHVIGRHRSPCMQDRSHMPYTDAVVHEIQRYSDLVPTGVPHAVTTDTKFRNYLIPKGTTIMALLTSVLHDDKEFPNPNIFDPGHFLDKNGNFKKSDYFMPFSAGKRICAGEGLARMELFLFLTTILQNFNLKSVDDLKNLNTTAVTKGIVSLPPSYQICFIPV
Put plainly: Inhibition of CYP2C8 in human liver microsomes assessed as amodiquine N-deethylation at 100 uM after 15 mins. The data set is classed as ADME, Microsome. The following applies: probe amodiquine (N-deethylation).

The next data set concerns the target CYP2D6 (Homo sapiens, UniProt P10635). The experiment in a line: Inhibition of CYP2D6 in human liver microsomes assessed as dextromethorphan O-demethylation at 100 uM after 30 mins. The data set is classed as ADME, Microsome. The settings on record: probe dextromethorphan (O-demethylation).
Data set [1] concerns the target T4, Cytochrome P450 2B6 (Homo sapiens, UniProt P20813).
T4 sequence (P20813 whole entry): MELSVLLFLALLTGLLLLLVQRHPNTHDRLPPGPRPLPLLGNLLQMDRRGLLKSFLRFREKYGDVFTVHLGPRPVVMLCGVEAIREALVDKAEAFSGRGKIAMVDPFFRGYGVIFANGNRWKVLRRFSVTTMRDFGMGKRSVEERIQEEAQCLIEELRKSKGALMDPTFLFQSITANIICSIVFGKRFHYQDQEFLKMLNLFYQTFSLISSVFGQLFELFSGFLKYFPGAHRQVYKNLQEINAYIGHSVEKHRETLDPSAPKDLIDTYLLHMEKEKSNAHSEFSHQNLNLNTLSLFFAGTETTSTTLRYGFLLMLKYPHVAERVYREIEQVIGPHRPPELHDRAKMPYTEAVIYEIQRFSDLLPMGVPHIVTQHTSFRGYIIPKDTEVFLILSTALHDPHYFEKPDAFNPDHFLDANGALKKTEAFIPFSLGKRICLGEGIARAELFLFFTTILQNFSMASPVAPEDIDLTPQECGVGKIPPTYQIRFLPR
The experiment in a line: Inhibition of CYP2B6 in human liver microsomes assessed as 8-hydroxyefavirenz 14-hydroxylation after 10 mins. Type of data set: ADME, Microsome.

In data set [2] the target is T4, Cytochrome P450 2B6. Put plainly: Inhibition of CYP2B6 in human liver microsomes using efavirenz as probe after 10 mins. Type of data set: ADME, Microsome. Put shortly:
(§1)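 Ethyl acetate extraction under alkaline pH; 8-hydroxyefavirenz measured by HPLC-UV at 245 nm with ritonavir internal standard. IC50 from log concentration versus percent activity remaining.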

For data set [3], the target named is T4, Cytochrome P450 2B6. The experiment in a line: Inhibition of CYP2B6 in human liver microsomes using 8-hydroxyefavirenz as probe after 10 mins. Type of data set: ADME, Microsome.
Data set [4] deals with T4, Cytochrome P450 2B6. The experiment in a line: Inhibition of CYP2B6 in human liver microsomes at 10 uM preincubated for 5 to 30 mins. Type of data set: ADME, Microsome. The essentials:
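Efavirenz (final 100 μM) then added and incubated 10 min with cofactors. Activity compared with 0-min controls lacking inhibitor and NADPH.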

Data set [5] has as its target T4, Cytochrome P450 2B6. The experiment in a line: Inhibition of CYP2B6 in human liver microsomes assessed as efavirenz 8-hydroxylation at 10 uM after 60 mins. The settings on record: 1 h. The data set is classed as ADME, Microsome.
In data set [6] the target is T4, Cytochrome P450 2B6. Put plainly: Inhibition of CYP2B6 in human liver microsomes assessed as metabolite formation at 10 uM preincubated for 60 mins. The data set is classed as ADME, Microsome.
For data set [7], the target named is T4, Cytochrome P450 2B6. The experiment in a line: Inhibition of human CYP2B6 expressed in baculovirus assessed as voriconazole N-oxide formation. The data set is classed as ADME.
Data set [8] concerns the target T4, Cytochrome P450 2B6. Put plainly: Inhibition of CYP2B6 in human liver microsomes assessed as efavirenz 8-hydroxylation after 10 mins by Dixon plot analysis. Type of data set: ADME, Microsome. The essentials:
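8-Hydroxyefavirenz measured by HPLC-UV. Ki from nonlinear regression to competitive, noncompetitive and uncompetitive models, chosen using Dixon plots.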

Data set [9] has as its target T4, Cytochrome P450 2B6. Put plainly: Inhibition of CYP2B6 in human liver microsomes assessed as bupropion 4-hydroxylation after 15 mins by Dixon plot analysis. The data set is classed as ADME, Microsome.
Data set [10] concerns the target T4, Cytochrome P450 2B6. The experiment in a line: Inhibition of CYP2B6 in human liver microsomes assessed as efavirenz 8-hydroxylation after 10 mins. Type of data set: ADME, Microsome. Put shortly:
as §1

A further data set addresses CYP3A (Homo sapiens, UniProt P08684+P20815+P24462+Q9HB55). Put plainly: Inhibition of CYP3A in human liver microsomes assessed as midazolam 1'- hydroxylation after 5 mins. The settings on record: probe midazolam (1'-hydroxylation). Type of data set: ADME, Microsome. The essentials:
(§2)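 1′-Hydroxymidazolam measured by HPLC-UV at 230 nm with desmethyldiazepam internal standard. IC50 from log concentration versus percent activity remaining.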

The nature of data set [11]: Inhibition of CYP3A using felodipine as probe. The data set is classed as ADME.
Data set [12] in a line: Inhibition of CYP3A using nifedipine as probe. The data set is classed as ADME.
Data set [13] can be described thus: Inhibition of CYP3A using testosterone as probe. Type of data set: ADME.
A short description of data set [14]: Inhibition of CYP3A using midazolam as probe. The data set is classed as ADME. The essentials:
as §2

In data set [15] the target is T4, Cytochrome P450 2B6. Put plainly: Inhibition of CYP2B6 in human liver microsomes using bupropion as probe after 15 mins.
Data set [16] concerns the target T4, Cytochrome P450 2B6. The experiment in a line: Inhibition of CYP2B6 in human liver microsomes assessed as bupropion 4-hydroxylation after 15 mins.

SMILES strings stand for the structures. pIC50, pKi: −log10 of the molar value.

Sequence of CYP2D6 (P10635 whole entry): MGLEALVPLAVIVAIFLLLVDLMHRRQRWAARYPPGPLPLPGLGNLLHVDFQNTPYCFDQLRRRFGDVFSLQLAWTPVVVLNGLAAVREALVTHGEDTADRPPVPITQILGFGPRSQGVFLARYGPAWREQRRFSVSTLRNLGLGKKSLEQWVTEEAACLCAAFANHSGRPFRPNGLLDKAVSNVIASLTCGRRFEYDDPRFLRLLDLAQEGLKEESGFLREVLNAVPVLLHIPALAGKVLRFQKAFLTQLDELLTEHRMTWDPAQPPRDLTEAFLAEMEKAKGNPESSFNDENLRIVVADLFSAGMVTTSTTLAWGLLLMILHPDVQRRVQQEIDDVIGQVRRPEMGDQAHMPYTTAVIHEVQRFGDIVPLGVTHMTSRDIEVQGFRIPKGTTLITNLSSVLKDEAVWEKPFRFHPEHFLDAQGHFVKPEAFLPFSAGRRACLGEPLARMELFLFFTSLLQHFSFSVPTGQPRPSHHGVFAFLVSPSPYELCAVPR

What is called inhibition is how much of the control response was suppressed. Usually pIC50 stands for −log10 of the IC50, conventionally taken in molar units. Usually pKi stands for −log10 of the Ki, conventionally taken in molar units. Usually IC50 stands for the concentration that gives 50% inhibition. `C[C@@H](c1ncncc1F)[C@](O)(Cn1cncn1)c1ccc(F)cc1F` [VORICONAZOLE]: the inhibition at 0.5 h, 100 µM on CYP1A2 and on CYP2D6 was less than 25% in each case. For the same compound, the inhibition at 0.25 h, 100 µM on CYP2A6 and on CYP2C8 was less than 25% throughout. The negative-log IC50 (pIC50) is 6.10 at Cytochrome P450 2B6 [1]; 5.77 at Cytochrome P450 2B6 [2]; 6.10 at Cytochrome P450 2B6 [3]; 4.91 at Cytochrome P450 2B6 [7]; 5.77 at Cytochrome P450 2B6 [10]; 4.30 in [11]. Also, the negative logarithm of the IC50 (pIC50) in data set [12] was 4.98; in data set [13], 4.27; in [14], 4.98; against Cytochrome P450 2B6 [15], 5.92; on Cytochrome P450 2B6 [16], 5.92. Further, the results for the “inhibition (INH)” value against Cytochrome P450 2B6 [4], at Cytochrome P450 2B6 [5] and at Cytochrome P450 2B6 [6] were “Not Active”, “Not Active” and “Active”, respectively. For the same compound, the negative logarithm of the Ki (pKi) at Cytochrome P450 2B6 [8] is 6.40; at Cytochrome P450 2B6 [9], 6.47. The IC50 at 5 min at CYP3A was determined as 2900 nM.
